Assay outcomes (PubChem)
Redox H2O2 prof – compounds producing H2O2 with reducing agent – biochemical, NIH compound library profiling, artefact control for MLSCN library redox annotation, primary screen | DTT-dependent redox cycling H2O2, phenol red/HRP absorbance; 100% = 100 µM peroxide control, 0% = buffer | 200,000 compounds, 0.03% hits | activation, % at 10 µM;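 active means activation of at least 50% relative to the plate's high and low controls in the primary single-dose screen; inactive means activation below 50%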;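 further: compound incubated with DTT at 0.8 mM final as the reducing agent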
PMI act – phosphomannose isomerase (human) activation; activation factor at 20 µM; purified human PMI, coupled resazurin fluorescence, 20 min; hits give high values; 1 = vehicle control, 0 substrate-free wells; P34949; AID 1214; 190,000 compounds, 0.005% hits;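 active means activation factor of 2 or more at 20 µM, relative to plate controls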
Target sequence (P34949 whole entry, looked up): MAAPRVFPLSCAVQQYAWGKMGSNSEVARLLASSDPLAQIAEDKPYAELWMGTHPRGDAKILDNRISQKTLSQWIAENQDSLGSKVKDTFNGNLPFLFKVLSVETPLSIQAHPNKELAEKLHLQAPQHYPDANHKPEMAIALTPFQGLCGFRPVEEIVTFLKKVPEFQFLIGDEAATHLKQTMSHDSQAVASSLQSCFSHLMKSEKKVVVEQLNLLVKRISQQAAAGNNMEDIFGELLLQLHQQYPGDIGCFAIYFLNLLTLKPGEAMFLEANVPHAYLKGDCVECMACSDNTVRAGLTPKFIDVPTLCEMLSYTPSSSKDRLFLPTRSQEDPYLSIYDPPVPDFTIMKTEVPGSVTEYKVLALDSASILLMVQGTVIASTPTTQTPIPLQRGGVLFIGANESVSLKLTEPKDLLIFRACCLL
Diaph inh CS – diaphorase inhibition or chemical oxidation counter-screen | AID 1217 | diaphorase resazurin-to-resorufin fluorescence, NADH, 16 min; bacterial (C. kluyveri) enzyme, not human | 190,000 compounds, 0.69% hits | inhibition, % at 20 µM;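 active means primary screen inhibition at 20 µM above a set limit, cut at about 50% in these data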;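 further: plate controls were DMSO with full reaction for no effect and wells lacking NADH for full effect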
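Test system: diaphorase enzyme from Clostridium kluyveri; amount: diaphorase at 0.14 U/mL in enzyme working solution; detection: fluorescence of resorufin formed from resazurin, Ex 544/Em 590 nm; times: reaction incubation of 16 min at room temperature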
PMI act hi M6P – increases human PMI activity with near-saturating mannose 6-phosphate; 190,000 compounds, 0.34% hits; coupled PMI enzyme assay, resazurin fluorescence, 20 min; hits give high values; 1 = untreated enzyme, 0 = substrate-free blank; activation factor at 20 µM; P34949;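 active means activation factor of 2 or more at 20 µM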
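Material: human phosphomannose isomerase with PGI, G6PDH, diaphorase coupling enzymes / Reagent: Man-6-P substrate 1.0 mM / Dosing: single compound dose of 20 µM, 1% DMSO final / Incubation: enzyme reaction with compound 20 min at room temperature / Signal: resorufin fluorescence (Ex 544/Em 590 nm) from resazurin via diaphorase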
G6PDH CS – L. mesenteroides G6PDH inhibition counter-screen | Purified L. mesenteroides G6PDH, diaphorase/resazurin coupled fluorescence, 45 min | inhibition, % at 5 µM | 200,000 compounds, 0.12% hits; in the data active means inhibition above about 50%
Diaphorase act – diaphorase activation or chemical reduction counter-screen. AID 1229. Diaphorase/resazurin coupled assay, resorufin fluorescence, 16 min; hits give high values; 1 = vehicle wells, 0 = NADH-free wells. 190,000 compounds, 0.005% hits. activation factor at 20 µM;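 active means diaphorase activity raised at least twofold by the compound at 20 µM; inactive means activation factor below 2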
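Material: purified diaphorase enzyme from Clostridium kluyveri / Medium: HEPES pH 7.4 buffer with MgCl2 and Tween 20 / Schedule: enzyme reaction of 16 min at room temperature / Measured by: resorufin fluorescence, excitation 544 nm, emission 590 nm / Evaluation: rise in resorufin formation, marking diaphorase activation or chemical reduction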
* marks the source's active call; other numbers are inactive results; . = no result given. An excerpt weighted towards active compounds, which were near 1.1% of everything screened.

SMILES	Redox H2O2 prof	PMI act	Diaph inh CS	PMI act hi M6P	G6PDH CS	Diaphorase act
Cc1sc2nc3ccc(N4CCCC4)nn3c(=O)c2c1C	0	1.6	16	2.2*	10	0.8
CCN(CC)C(=O)CSc1nc2sc(C)c(C)c2c(=O)[nH]1	1	1	15	1.1	18	0.8
CCNC(=O)NC(=O)COC(=O)CCc1nc(=O)c2ccccc2n1C	0	1.1	-4	1.1	16	1
COc1ccc(F)cc1C(=O)C1CCCN(Cc2cccn2-c2cccnc2)C1 (stereo unspecified)	2	0.9	94*	1	3	0.1
Cc1cc(NC(=O)COc2c(C)cccc2C)no1	0	0.9	10	1	8	0.9
COc1ccc2[nH]c3c(=S)nc[nH]c3c2c1	-1	1.8	26	2.6*	6	0.7
Cc1ccc(CNC(=O)c2cc3c(=O)n4ccccc4nc3n(Cc3ccco3)c2=N)cc1	.	1.2	90*	1.2	6	0.1
CC/C(=C/c1sc2ccc(C)cc2[n+]1CCCS(=O)(=O)[O-])SC	0	1.9	7	2.7*	2	0.9
CC(CCc1ccccc1)NC(=O)CN1CCSc2ccccc21 (stereo unspecified)	0	0.9	14	0.9	10	0.9
Cc1cc2nn(-c3cccc4ccccc34)nc2cc1N	0	0.2	78*	0.2	-23	0.2
Cc1nnc(NC(=O)CSc2ccc([N+](=O)[O-])cn2)s1	1	1.2	12	1.1	-4	0.9
O=C(Cc1cnn(-c2ccccc2)c1)c1ccc(O)c(O)c1O	-1	0.3	69*	0.3	18	0.3
CCCS(=O)(=O)N1CCN(Cc2ccc3c(c2)c2ccccc2n3CC)CC1	0	1	16	1	-6	0.8
CC(=O)c1cn(-c2ccc(Cl)cc2)c(=O)n(Cc2ccc(Br)cc2)c1=O	0	1.1	3	1	-3	1
N=C1S/C(=C\c2ccc(-c3ccccc3C(=O)O)o2)C(=O)N1c1ccc2c(c1)OCO2	0	0.1	67*	1.4	2	0.3
COc1ccc(Br)cc1-c1nc(CCl)cs1	0	1.5	20	1.9	1	0.8
O=C(N/N=C\c1cccc(OC(=O)c2ccco2)c1)c1ccc2c(c1)OCO2	0	1.1	11	1.1	4	0.9
CCOC(=O)c1c(OCC)[nH]c2c1cc(O)c1ccccc12	0	0.7	74*	0.5	8	0.3
O=C(Oc1ccc(/C=N/Nc2ccccc2)cc1)c1ccccc1	-6	1.5	-12	2.3*	0	1.1
Cc1ccc(CCN2C(=O)c3ccccc3C2C(=O)NCc2cccnc2)cc1 (stereo unspecified)	0	1.2	3	1	4	1
CCOC(=O)c1c(C)oc2c1c(C=NCCC(=O)O)c(O)c1ccccc12	0	0.2	71*	0.2	52*	0.3
COc1ccc(CCN=C(NS(=O)(=O)c2ccc(Cl)cc2)c2ccccc2)cc1	-1	0.8	52*	0.9	5	0.5
Cc1cc(C)c2c(N=NN3CCCCC3)[nH]nc2n1	0	1.5	2	1.6	-3	1
COc1ncnc2c1oc1nc(C(C)C)c3c(c12)CC(C)(C)OC3	0	0.9	88*	1	6	0.1
O=c1c(-c2ccccc2)c(O)c2c(n1-c1ccccc1)CCCC2	0	1	6	0.9	9	0.9
SMILES	Redox H2O2 prof	PMI act	Diaph inh CS	PMI act hi M6P	G6PDH CS	Diaphorase act
COc1cccc(-c2cn3nc(C)c(C)nc3n2)c1	0	1.6	-8	2.1*	20	1.1
O=C(Oc1c(CN2CCOCC2)cc(Cl)c2cccnc12)c1ccccc1	0	0.8	30	0.4	5	0.7
Cn1cc(CN2CCC(N3CCNC(=O)CC3)CC2)c(-c2ccccc2F)n1	0	0.9	2	0.9	11	1
CC1=CC(C)[C@H](/C=N/n2c(=O)[nH]c3c([nH]c4ccc(C)cc43)c2=O)C(C)C1 (stereo partly specified)	-1	1.1	-4	1.1	6	1
Cc1cc(C(=O)NC(C)Cc2ccccc2)cc(C)c1[N+](=O)[O-] (stereo unspecified)	0	1	69*	1	3	0.3
O=C1C(Nc2ccc(O)cc2)=C/C(=N/S(=O)(=O)c2cccs2)c2ccccc21	0	0.9	-12	0.5	47	1.1
COc1cc(CNc2ccc3[nH]c(=O)[nH]c3c2)ccc1OCC(=O)NC(C)(C)C	0	0.2	69*	0.3	14	0.3
CCOC(=O)N/N=C(\C)c1ccc(C)c([N+](=O)[O-])c1	0	1	15	1.1	19	0.8
CCOC(=O)c1cc(C)[nH]c(=S)c1C#N	-2	1	52*	1.4	-5	0.5
COc1ccc(Br)cc1C1CC(=O)N2CN(Cc3ccccc3)CSC2=C1C#N (stereo unspecified)	-1	0.7	57*	0.4	21	0.4
CN(C)CCNC(=O)/C=N/O	0	1	9	1	-8	0.9
O=C(O)Cc1sc(Nc2ccccc2)nc1-c1ccc(Cl)cc1	0	1.6	19	2.5*	4	0.8
O=C(N/N=C/c1ccc(O)c(O)c1O)/C(=C/c1ccc([N+](=O)[O-])cc1)NC(=O)c1ccccc1	-1	0.3	74*	0.3	2	0.3
Cc1ccc(-n2nc3cc(C)c(N)cc3n2)cc1	4	0.2	76*	0.4	25	0.2
